Source: ChEMBL document CHEMBL1949570, “Quinoline- and isoquinoline-sulfonamide derivatives of LCAP as potent CNS multi-receptor-5-HT1A/5-HT2A/5-HT7 and D2/D3/D4-agents: the synthesis and pharmacological evaluation” (Bioorg Med Chem, 2012)
The source made the active and inactive calls. The calls are words filed in the database; no cut-off is given here.

Key:
[1] = molecular target: T1, 5-hydroxytryptamine receptor 1A (Rattus norvegicus, UniProt P19327); assay: Displacement of [3H]8-OH-DPAT from rat hippocampus 5-HT1A receptor by liquid scintillation counter; assay type: tissue-based
T1 sequence (P19327 whole entry): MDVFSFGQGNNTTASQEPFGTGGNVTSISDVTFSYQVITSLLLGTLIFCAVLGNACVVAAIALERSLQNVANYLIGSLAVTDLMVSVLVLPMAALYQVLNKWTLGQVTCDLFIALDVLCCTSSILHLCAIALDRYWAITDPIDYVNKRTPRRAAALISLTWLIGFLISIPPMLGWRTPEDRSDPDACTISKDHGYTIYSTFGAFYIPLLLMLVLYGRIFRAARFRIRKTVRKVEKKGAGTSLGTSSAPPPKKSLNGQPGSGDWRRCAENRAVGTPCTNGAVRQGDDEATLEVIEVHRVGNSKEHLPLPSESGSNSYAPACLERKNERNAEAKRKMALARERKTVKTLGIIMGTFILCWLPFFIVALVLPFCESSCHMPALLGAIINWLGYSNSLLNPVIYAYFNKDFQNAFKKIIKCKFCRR
Outline: (§1)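 Competition binding. 5-HT1A: rat hippocampus, [3H]-8-OH-DPAT. 5-HT2A: rat cortex, [3H]-ketanserin. D2: rat striatum, [3H]-spiperone. 5-HT6: human receptor stably in HEK293, [3H]-LSD. 5-HT7: human receptor stably in HEK293, [3H]-5-CT. Vacuum filtration on GF/B filters, ice-cold washes, scintillation counting.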

[2] = molecular target: 5-hydroxytryptamine receptor 2A (Rattus norvegicus, UniProt P14842); assay: Displacement of [3H]Ketanserin from rat cortex 5-HT2A receptor by liquid scintillation counter; outline: as §1
Sequence of 5-hydroxytryptamine receptor 2A (P14842 whole entry): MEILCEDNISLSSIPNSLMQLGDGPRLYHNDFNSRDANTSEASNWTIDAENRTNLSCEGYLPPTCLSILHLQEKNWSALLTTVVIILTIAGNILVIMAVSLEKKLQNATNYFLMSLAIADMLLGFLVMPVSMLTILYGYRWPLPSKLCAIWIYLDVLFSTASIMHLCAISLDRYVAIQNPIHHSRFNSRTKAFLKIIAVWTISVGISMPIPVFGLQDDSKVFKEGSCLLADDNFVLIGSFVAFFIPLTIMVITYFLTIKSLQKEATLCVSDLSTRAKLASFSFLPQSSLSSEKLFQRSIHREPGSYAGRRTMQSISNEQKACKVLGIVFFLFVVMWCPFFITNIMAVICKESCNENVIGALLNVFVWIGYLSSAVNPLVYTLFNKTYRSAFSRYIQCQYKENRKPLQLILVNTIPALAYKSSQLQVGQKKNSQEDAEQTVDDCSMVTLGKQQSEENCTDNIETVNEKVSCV

Mus musculus [3] = species on record: Mus musculus; assay: Antipsychotic activity in CD1 mouse assessed as inhibition of MK-801-induced hyperactivity measuring number of crossings measured every 5 mins for 1 hr; assay type: functional, organism-based
Outline: (§2)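 Male CD-1 mice, one per cage, habituated 30 min; photobeam crossings (ambulation) then counted over 1 h, logged every 5 min. Drugs suspended in 1% aqueous Tween 80 and given ip at 10 ml/kg, 30 min before test. For hyperactivity, MK-801 (0.2 mg/kg, in distilled water) was given ip 15 min before test. 5–10 mice/dose; mean ± SEM, one-way ANOVA with Bonferroni test.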

Mus musculus [4] = assay: Antipsychotic activity in CD1 mouse assessed as reduction in spontaneous locomotor activity measuring number of crossings at 1.25 to 5 mg/kg every 5 mins for 1 hr; assay type: functional, organism-based; outline: as §2
Mus musculus [5] = assay: Antidepressant activity in Swiss albino mouse assessed as reduction in immobility time at 20 mg/kg measured for 4 mins by forced swim test; assay type: functional; design: scale not given: the % may be the effect or the level left
Outline: (§3)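 Porsolt forced swim in male Swiss albino mice. Drugs ip (10 ml/kg; 1% Tween 80 suspension, imipramine in water) 30 min before. Cylinder 25 cm high, 10 cm diameter, 6 cm water at 23–25 °C, 6 min session; immobility scored over final 4 min. 5–10 mice/dose; one-way ANOVA with Bonferroni.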

Mus musculus [6] = assay: Antidepressant activity in Swiss albino mouse assessed as reduction in immobility time at 10 mg/kg measured for 4 mins by forced swim test; assay type: functional; design: scale not given: the % may be the effect or the level left; outline: as §3
Rattus norvegicus [7] = assay: Anxiolytic activity in Wistar rat assessed as increase in open arm entries at 2.5 mg/kg after 5 mins by plus-maze test (reference value: 26.3 +/- 2.1 %); assay type: functional
Rattus norvegicus [8] = assay: Anxiolytic activity in Wistar rat assessed as increase in time spent in open arms at 5 mg/kg after 5 mins by plus-maze test (reference value: 13 +/- 2.3 %); assay type: functional
Rattus norvegicus [9] = assay: Anxiolytic activity in Wistar rat assessed as increase in open arm entries at 1.25 mg/kg after 5 mins by plus-maze test (reference value: 26.3 +/- 2.1 %); assay type: functional
Rattus norvegicus [10] = assay: Anxiolytic activity in Wistar rat assessed as increase in time spent in open arms at 1.25 mg/kg after 5 mins by plus-maze test (reference value: 13 +/- 2.3 %); assay type: functional
Rattus norvegicus [11] = assay: Anxiolytic activity in Wistar rat assessed as increase in open arm entries at 5 mg/kg after 5 mins by plus-maze test (reference value: 26.3 +/- 2.1 %); assay type: functional
Rattus norvegicus [12] = assay: Anxiolytic activity in Wistar rat assessed as increase in time spent in open arms at 2.5 mg/kg after 5 mins by plus-maze test (reference value: 13 +/- 2.3 %); assay type: functional
[13] = molecular target: T2, D(4) dopamine receptor (Homo sapiens) (UniProt P21917); assay: Displacement of [3H]-methylspiperone from human cloned dopamine D4 receptor expressed in HEK293 cells at 10 '-7 M by liquid scintillation counter; assay type: cell-based
T2 sequence (whole entry): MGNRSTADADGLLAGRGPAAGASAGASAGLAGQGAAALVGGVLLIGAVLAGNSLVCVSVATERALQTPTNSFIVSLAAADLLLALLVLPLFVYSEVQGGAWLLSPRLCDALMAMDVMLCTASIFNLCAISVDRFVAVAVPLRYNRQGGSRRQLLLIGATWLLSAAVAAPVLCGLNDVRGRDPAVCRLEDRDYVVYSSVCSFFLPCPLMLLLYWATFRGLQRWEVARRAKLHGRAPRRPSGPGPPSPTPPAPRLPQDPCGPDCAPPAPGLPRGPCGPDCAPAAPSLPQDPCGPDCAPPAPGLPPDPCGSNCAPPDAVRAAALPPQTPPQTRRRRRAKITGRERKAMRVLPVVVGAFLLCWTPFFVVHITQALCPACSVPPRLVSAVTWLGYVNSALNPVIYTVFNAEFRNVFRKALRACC

[14] = molecular target: T2, D(4) dopamine receptor (Homo sapiens); assay: Displacement of [3H]-methylspiperone from human cloned dopamine D4 receptor expressed in HEK293 cells at 10 '-6 M by liquid scintillation counter; assay type: cell-based
[15] = molecular target: D(3) dopamine receptor (Homo sapiens) (UniProt P35462); assay: Displacement of [3H]-methylspiperone from human cloned dopamine D3 receptor expressed in HEK293 cells at 10 '-6 M by liquid scintillation counter; assay type: cell-based
Sequence of D(3) dopamine receptor (Homo sapiens) (P35462 whole entry): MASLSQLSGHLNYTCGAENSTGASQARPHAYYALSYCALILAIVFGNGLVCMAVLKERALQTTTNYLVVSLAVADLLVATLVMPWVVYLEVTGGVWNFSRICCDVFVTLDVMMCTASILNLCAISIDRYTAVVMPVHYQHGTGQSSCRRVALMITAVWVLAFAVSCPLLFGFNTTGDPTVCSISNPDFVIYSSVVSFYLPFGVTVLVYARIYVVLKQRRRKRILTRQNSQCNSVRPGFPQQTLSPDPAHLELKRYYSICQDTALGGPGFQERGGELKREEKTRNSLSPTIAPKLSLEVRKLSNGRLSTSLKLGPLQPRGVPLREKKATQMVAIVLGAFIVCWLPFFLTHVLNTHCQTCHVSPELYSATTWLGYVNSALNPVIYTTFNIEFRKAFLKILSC

[16] = molecular target: D(3) dopamine receptor (Homo sapiens) (UniProt P35462); assay: Displacement of [3H]-methylspiperone from human cloned dopamine D3 receptor expressed in HEK293 cells at 10 '-7 M by liquid scintillation counter; assay type: cell-based
[17] = molecular target: 5-hydroxytryptamine receptor 6 (Homo sapiens, UniProt P50406); assay: Displacement of [3H]-LSD from human full length cloned 5HT6 receptor expressed in human HEK293 cells by liquid scintillation counter; assay type: cell-based; outline: as §1
Sequence of 5-hydroxytryptamine receptor 6 (P50406 whole entry): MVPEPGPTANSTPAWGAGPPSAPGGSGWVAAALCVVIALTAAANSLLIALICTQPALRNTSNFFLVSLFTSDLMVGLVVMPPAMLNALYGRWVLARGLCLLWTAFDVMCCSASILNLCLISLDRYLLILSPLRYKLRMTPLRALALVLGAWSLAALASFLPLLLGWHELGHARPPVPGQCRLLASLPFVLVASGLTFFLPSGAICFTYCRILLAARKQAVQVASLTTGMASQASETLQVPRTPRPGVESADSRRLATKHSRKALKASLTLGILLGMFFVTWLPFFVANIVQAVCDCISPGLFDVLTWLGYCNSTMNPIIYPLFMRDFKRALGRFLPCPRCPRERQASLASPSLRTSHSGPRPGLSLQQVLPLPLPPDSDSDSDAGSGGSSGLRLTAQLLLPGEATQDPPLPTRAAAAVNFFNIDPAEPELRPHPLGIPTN

[18] = molecular target: 5-hydroxytryptamine receptor 7 (Homo sapiens, UniProt P34969); assay: Displacement of [3H]5-CT form human cloned 5HT7 receptor expressed in human HEK293 cells by liquid scintillation counter; assay type: cell-based; outline: as §1
Sequence of 5-hydroxytryptamine receptor 7 (P34969 whole entry): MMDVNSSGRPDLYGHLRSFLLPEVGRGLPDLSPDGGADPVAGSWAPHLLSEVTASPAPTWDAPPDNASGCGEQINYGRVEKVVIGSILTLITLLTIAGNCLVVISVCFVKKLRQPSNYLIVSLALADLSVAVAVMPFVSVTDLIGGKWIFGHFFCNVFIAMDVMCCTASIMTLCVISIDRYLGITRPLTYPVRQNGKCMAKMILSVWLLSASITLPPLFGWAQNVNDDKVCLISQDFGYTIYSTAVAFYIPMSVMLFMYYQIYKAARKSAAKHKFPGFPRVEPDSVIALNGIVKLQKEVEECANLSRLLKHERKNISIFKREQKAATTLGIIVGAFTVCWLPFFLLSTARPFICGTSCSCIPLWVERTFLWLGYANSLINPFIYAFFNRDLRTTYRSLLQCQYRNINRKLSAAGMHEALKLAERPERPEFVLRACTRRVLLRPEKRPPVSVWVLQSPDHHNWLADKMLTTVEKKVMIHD

Mus musculus [19] = assay: […] activity in Swiss albino mouse assessed as inhibition of apomorphine-induced climbing behavior administered 10 mins before apomorphine challenge measured for 2 mins; assay type: functional
Outline: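 Male Swiss albino mice; compounds ip in 1% Tween 80 suspension, 10 min before apomorphine 3 mg/kg. Climbing time (2–4 paws on bar wall) recorded for 2 min starting 20 min after apomorphine.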

Mus musculus [20] = assay: […] activity in ip dosed Swiss albino mouse assessed as inhibition of DOI-induced head twitches administered 20 mins before DOI challenge measured for 20 mins; assay type: functional; settings: for ED50: read-out: ID50 (the source's name)
D(2) dopamine receptor = D(2) dopamine receptor (Rattus norvegicus, UniProt P61169); assay: Displacement of [3H]-spiperone from rat striatum dopamine D2 receptor by liquid scintillation counter; outline: as §1
Sequence of D(2) dopamine receptor (P61169 whole entry): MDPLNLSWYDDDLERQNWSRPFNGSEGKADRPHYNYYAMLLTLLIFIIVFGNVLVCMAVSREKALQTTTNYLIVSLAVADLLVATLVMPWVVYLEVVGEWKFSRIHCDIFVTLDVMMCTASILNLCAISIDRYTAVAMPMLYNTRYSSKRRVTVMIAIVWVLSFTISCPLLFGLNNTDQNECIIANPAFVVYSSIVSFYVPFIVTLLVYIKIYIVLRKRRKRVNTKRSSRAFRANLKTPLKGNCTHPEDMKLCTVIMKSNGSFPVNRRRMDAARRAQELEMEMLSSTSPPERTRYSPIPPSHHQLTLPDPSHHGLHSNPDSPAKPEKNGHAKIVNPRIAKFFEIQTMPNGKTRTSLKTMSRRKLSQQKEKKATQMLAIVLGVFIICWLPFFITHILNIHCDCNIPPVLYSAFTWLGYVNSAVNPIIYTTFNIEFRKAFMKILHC

Mus musculus [21] = assay: Antidepressant activity in mouse assessed as spontaneous locomotor activity 10 to 30 mg/kg; assay type: functional, organism-based
Outline: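 Swiss albino mice given the forced swim doses ip 30 min before; placed individually in cages and channel crossings counted from 2 to 6 min with a multichannel activity monitor, matching the swim test observation period.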

[22] = Selectivity ratio of compound Ki for rat hippocampus 5-HT1A receptor to human 5HT7 receptor; assay type: tissue-based
Outline: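 Ratio of Ki values from competition binding: rat hippocampus 5-HT1A with [3H]-8-OH-DPAT versus human 5-HT7 in HEK293 with [3H]-5-CT; Ki by Cheng–Prusoff from 7–9 concentrations in triplicate.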

Mus musculus [23] = assay: Antipsychotic activity in CD1 mouse assessed as reduction in spontaneous locomotor activity measuring number of crossings at 0.5 to 1 mg/kg every 5 mins for 1 hr; assay type: functional, organism-based
Outline: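 Male CD-1 mice; compound or reference ip 30 min before test plus vehicle. After 30 min habituation in individual cages, crossings counted over 1 h, recorded every 5 min; mean ± SEM; one-way ANOVA, Bonferroni.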

In the case of O=S(=O)(c1cnc2ccccc2c1)N1CCC(CN2CCN(c3ccc(Cl)cc3)CC2)CC1, the Ki [1] is reported as 462 nM and the Ki [2] is reported as 6000 nM.
For CN1CCN(C2=Nc3cc(Cl)ccc3Nc3ccccc32)CC1, the inhibition (Mus musculus [3]) was “Dose-dependent effect” and the Activity (Mus musculus [4]) was “Active”.
O=S(=O)(NCCCCN1CCN(c2ccc(Cl)cc2)CC1)c1cncc2ccccc12 showed a Ki [1] of 1000 nM and a Ki [2] of 211 nM.
CN(C)CCCN1c2ccccc2CCc2ccccc21.Cl [IMIPRAMINE HYDROCHLORIDE] gave an Activity (Mus musculus [5]) of 52% and an Activity (Mus musculus [6]) of 26.5%.
Molecule CN1C(=O)CN=C(c2ccccc2)c2cc(Cl)ccc21 [DIAZEPAM] has an Activity (Rattus norvegicus [7]) of 46.6%, an Activity (Rattus norvegicus [8]) of 21.8% and an Activity (Rattus norvegicus [9]) of 63.7%. It also gave an Activity (Rattus norvegicus [10]) of 29.7%, an Activity (Rattus norvegicus [11]) of 35.4% and an Activity (Rattus norvegicus [12]) of 28.5%.
Molecule O=S(=O)(NCCCCN1CCN(c2ccc(Cl)cc2)CC1)c1cnc2ccccc2c1 has an inhibition [13] of 37%, a Ki [1] of 771 nM and an inhibition [14] of 78%. The inhibition [15] was 82%, the inhibition [16] was 46% and the Ki [2] was 56 nM.
O=S(=O)(NCCCCN1CCN(c2cccc(Cl)c2)CC1)c1cccc2cccnc12 gave a Ki [17] of 3760 nM, a Ki [1] of 74 nM and a Ki [18] of 25 nM. It also gave a Ki [2] of 152 nM.
With Cl.O=S(=O)(c1cnc2ccccc2c1)N1CCC(CCN2CCN(c3ccc(Cl)cc3)CC2)CC1 the inhibition (Mus musculus [19]) was “Dose-dependent effect”, the ED50 (Mus musculus [19]; read-out: ID50 (the source's name)) was 25 mg/kg and the Ki [17] was 24800 nM. For the same molecule, the inhibition (Mus musculus [20]) was “Dose-dependent effect”, the ED50 (Mus musculus [20]) was 5.12 mg/kg and the Ki (D(2) dopamine receptor) was 56 nM. The inhibition [13] was 63%, the Ki [1] was 8300 nM and the Activity (Mus musculus [21]) was “inactive”. The Ki [18] was 40 nM, the inhibition [14] was 90% and the inhibition [15] was 90%. It also gave an inhibition [16] of 52%, a Ratio Ki [22] of 207 and a Ki [2] of 31 nM.
Work on O=S(=O)(NCCCCN1CCN(c2ccc(Cl)cc2)CC1)c1ccc2ncccc2c1 yielded a Ki [1] of 2030 nM and a Ki [2] of 44 nM.
Molecule O=S(=O)(NCCCCCN1CCN(c2ccc(Cl)cc2)CC1)c1cnc2ccccc2c1 has a Ki [1] of 5800 nM and a Ki [2] of 114 nM.
In the case of O=S(=O)(NCCCCN1CCN(c2ccc(Cl)cc2)CC1)c1ccc2cccnc2c1, the Ki [17] is reported as 1730 nM, the Ki [1] is reported as 868 nM and the Ki [18] is reported as 381 nM. The Ki [2] was 63 nM.
With O=S(=O)(NCCCCN1CCN(c2cccc(Cl)c2)CC1)c1cccc2ccccc12 the Ki [17] was 127 nM, the Ki [1] was 397 nM and the Ki [18] was 36 nM. For the same molecule, the Ratio Ki [22] was 10 and the Ki [2] was 268 nM.
For O=S(=O)(NCCCCN1CCN(c2cccc(Cl)c2)CC1)c1ccc2ncccc2c1, the Ki [2] was 42 nM.
O=C(c1ccc(F)cc1)C1CCN(CCn2c(=O)[nH]c3ccccc3c2=O)CC1 [KETANSERIN] showed an ED50 (Mus musculus [20]) of 0.12 mg/kg.
O=S(=O)(NCCCN1CCN(c2cccc(Cl)c2)CC1)c1cnc2ccccc2c1 gave a Ki [2] of 206 nM.
For O=S(=O)(c1ccc2cccnc2c1)N1CCC(CN2CCN(c3ccc(Cl)cc3)CC2)CC1, the Ki [1] was 338 nM and the Ki [2] was 761 nM.
Work on O=S(=O)(NCCCCN1CCN(c2cccc(Cl)c2)CC1)c1ccc2ccccc2c1 yielded a Ki [1] of 497 nM and a Ki [2] of 22 nM.
With O=C(CCCN1CCC(O)(c2ccc(Cl)cc2)CC1)c1ccc(F)cc1 the inhibition (Mus musculus [3]) was “Dose-dependent effect” and the Activity (Mus musculus [23]) was “Active”.
Work on O=S(=O)(NCCCN1CCN(c2ccc(Cl)cc2)CC1)c1cncc2ccccc12 yielded a Ki [1] of 888 nM.
O=S(=O)(NCCCCN1CCN(c2cccc(Cl)c2)CC1)c1cnc2ccccc2c1 showed an inhibition [13] of 30%, an inhibition [15] of 94% and an inhibition [16] of 70%. It also gave a Ki [2] of 22 nM.
